{
  "source": "paper PMC10023024",
  "about": "(Clinical Pharmacokinetics, 2023)",
  "assay_type": "in vivo, human",
  "outline": "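Tablets co-formulated with SNAC, 3 mg on Days 1–5 then 7 mg on Days 6–10. Reference arm: ≥6 h overnight fast, 8 am dose, 30-min post-dose fast. Other arms: ~760 kcal meal, then 2/4/6 h fast, 8 pm dose, 30-min or overnight post-dose fast. Plasma sampled 10 min–24 h after 10th dose and measured by validated LC-MS/MS. AUC0–24h by linear trapezoidal method; log values back-transformed to geometric-mean ratios with 95% CI.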",
  "key": {"[1]": {"conditions": "2 h–30 min, 4 h–30 min and 6 h–30 min arms vs night–30 min, p < 0.0001"}},
  "data": [
    {"smiles": "CC[C@H](C)[C@H](NC(=O)[C@H](Cc1ccccc1)NC(=O)[C@H](CCC(=O)O)NC(=O)[C@H](CCCCNC(=O)COCCOCCNC(=O)COCCOCCNC(=O)CC[C@H](NC(=O)CCCCCCCCCCCCCCCCC(=O)O)C(=O)O)NC(=O)[C@H](C)NC(=O)[C@H](C)NC(=O)[C@H](CCC(N)=O)NC(=O)CNC(=O)[C@H](CCC(=O)O)NC(=O)[C@H](CC(C)C)NC(=O)[C@H](Cc1ccc(O)cc1)NC(=O)[C@H](CO)NC(=O)[C@H](CO)NC(=O)[C@@H](NC(=O)[C@H](CC(=O)O)NC(=O)[C@H](CO)NC(=O)[C@@H](NC(=O)[C@H](Cc1ccccc1)NC(=O)[C@@H](NC(=O)CNC(=O)[C@H](CCC(=O)O)NC(=O)C(C)(C)NC(=O)[C@@H](N)Cc1cnc[nH]1)[C@@H](C)O)[C@@H](C)O)C(C)C)C(=O)N[C@@H](C)C(=O)N[C@@H](Cc1c[nH]c2ccccc12)C(=O)N[C@@H](CC(C)C)C(=O)N[C@H](C(=O)N[C@@H](CCCNC(=N)N)C(=O)NCC(=O)N[C@@H](CCCNC(=N)N)C(=O)NCC(=O)O)C(C)C", "note": "[oral semaglutide, semaglutide]", "values": [
      {"measurement": "AUC0–24h Day 10 estimated treatment ratio range", "setting": "[1]", "value": "0.12–0.43"},
      {"measurement": "Cmax Day 10 estimated treatment ratio range", "setting": "[1]", "value": "0.12–0.44"},
      {"measurement": "reduction of exposure to semaglutide compared with reference arm (night–30 min)", "setting": "all alternative treatment arms, even 6 h–30 min", "value": "more than 50%"},
      {"measurement": "median Tmax on Day 10, range across treatment arms", "setting": "all five treatment arms", "value": "48 to 60", "unit": "min"}
    ]}
  ]
}
